Source: ChEMBL document CHEMBL3588826, “Chimeric derivatives of functionalized amino acids and α-aminoamides: compounds with anticonvulsant activity in seizure models and inhibitory actions on central, peripheral, and cardiac isoforms of voltage-gated sodium channels” (Bioorg Med Chem, 2015)
Activity calls are given as the source filed them. No cut-off for these calls is given here.

What was measured:
Mus musculus = test: Anticonvulsant activity in ip dosed albino Carworth Farms No. 1 mouse measured at 0.25 hrs by maximal electroshock seizure test; format: functional; settings: Carworth Farms No. 1, ip
Summary of the method: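 Screened under the NIH anticonvulsant program in male albino Carworth Farms No. 1 mice (ip) and male albino Sprague-Dawley rats (ip or oral). Protection tested by maximal electroshock or 6 Hz (32 mA) psychomotor stimulation.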

[1] = Protective index, ratio of TD50 for behavioural toxicity in po dosed albino Sprague-Dawley rat to ED50 for anticonvulsant activity in po dosed MES albino Sprague-Dawley rat model; format: organism-based; settings: in vivo, read-out: Ratio TD50/ED50
Summary of the method: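 Male albino Sprague-Dawley rats were dosed ip or orally. Protective index = TD50/ED50, the ED50 taken from maximal electroshock by the same route.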

Rattus norvegicus [2] = test: Anticonvulsant activity in ip dosed albino Sprague-Dawley rat measured at 2 hrs by maximal electroshock seizure test; format: functional
Summary of the method: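 Screened under the NIH Anticonvulsant Screening Program in male rodents, with mice and rats dosed ip and rats also dosed po. Maximal electroshock (MES) and 6 Hz (32 mA) psychomotor seizure tests were run.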

[3] = Behavioural toxicity in ip dosed albino Sprague-Dawley rat measured at 2 hrs; format: organism-based; settings: in vivo
Rattus norvegicus [4] = species: Rattus norvegicus; test: Inhibition of voltage-gated sodium channel in rat embryonic cortical neurons assessed as decrease in fraction of current available at 10 uM measured at -50 mV by whole cell patch-clamp electrophysiology
Summary of the method: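 Embryonic cortical neurons were treated with 10 μM compound or 0.1% DMSO, whole-cell voltage clamp at room temperature. Slow inactivation was assessed at −50 mV, with the fraction inactivated taken as 1 minus the normalized INa. Student's t-test; 5–8 cells per condition.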

CAD [5] = test: Inhibition of voltage-gated sodium channel in mouse CAD cells assessed as transition of channels to slow-inactivated state by whole cell patch-clamp electrophysiology; format: cell-based
Summary of the method: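 CAD cells were grown in Ham's F12/DMEM with 10% FBS at 37 °C and 5% CO2, then recorded by whole-cell voltage clamp at room temperature. A concentration range of compound was tested versus 0.1% DMSO. Slow inactivation was measured at −50 and +20 mV, and IC50 was derived from concentration-response curves.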

CAD [6] = test: Inhibition of voltage-gated sodium channel in mouse CAD cells assessed as half-maximal voltage for steady state fast-inactivation at 10 uM by whole cell patch-clamp electrophysiology (reference value: -69.1 +/-3.6 mV); format: cell-based
Summary of the method: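 CAD cells, whole-cell voltage clamp at room temperature. Prepulses from −120 to −10 mV in 10 mV steps for 500 ms, then a 0 mV, 20 ms test pulse. V1/2 from single-Boltzmann fits to individual cells, averaged (mean ± SEM). Compared with 0.1% DMSO by Student's t-test.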

[7] = target: Sodium channel protein type 1 subunit alpha (Homo sapiens) (UniProt P35498); test: Inhibition of human Nav1.1 expressed in HEK293 cells assessed as half-maximal voltage for steady state activation at 10 uM by whole cell patch-clamp electrophysiology (reference value: -24.69 +/-1.52 mV); format: cell-based
[8] = target: Sodium channel protein type 3 subunit alpha (Rattus norvegicus) (UniProt P08104); test: Inhibition of rat Nav1.3 expressed in HEK293 cells assessed as half-maximal voltage for steady state activation at 10 uM by whole cell patch-clamp electrophysiology (reference value: -29.62 +/-3.59 mV); format: cell-based
[9] = target: Sodium channel protein type 9 subunit alpha (Homo sapiens) (UniProt Q15858); test: Frequency-dependent inhibition of human Nav1.7 expressed in HEK293 cells assessed as current amplitude at 10 uM by whole cell patch-clamp electrophysiology; format: cell-based
Summary of the method: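 Stable HEK293 lines expressing hNav1.1, rNav1.3, hNav1.7 or hNav1.5 were recorded by whole-cell voltage clamp at room temperature, with 10 μM compound versus 0.1% DMSO. A 30-pulse train was applied, and the read-out was the fraction of current remaining at the last pulse normalized to the first. Nav1.5 used hyperpolarized protocols.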

Cytochrome P450 2B6 = target: T1, Cytochrome P450 2B6 (Homo sapiens, UniProt P20813); test: Inhibition of human CYP2B6 at 10 uM; format: ADME
T1 sequence (P20813 whole entry): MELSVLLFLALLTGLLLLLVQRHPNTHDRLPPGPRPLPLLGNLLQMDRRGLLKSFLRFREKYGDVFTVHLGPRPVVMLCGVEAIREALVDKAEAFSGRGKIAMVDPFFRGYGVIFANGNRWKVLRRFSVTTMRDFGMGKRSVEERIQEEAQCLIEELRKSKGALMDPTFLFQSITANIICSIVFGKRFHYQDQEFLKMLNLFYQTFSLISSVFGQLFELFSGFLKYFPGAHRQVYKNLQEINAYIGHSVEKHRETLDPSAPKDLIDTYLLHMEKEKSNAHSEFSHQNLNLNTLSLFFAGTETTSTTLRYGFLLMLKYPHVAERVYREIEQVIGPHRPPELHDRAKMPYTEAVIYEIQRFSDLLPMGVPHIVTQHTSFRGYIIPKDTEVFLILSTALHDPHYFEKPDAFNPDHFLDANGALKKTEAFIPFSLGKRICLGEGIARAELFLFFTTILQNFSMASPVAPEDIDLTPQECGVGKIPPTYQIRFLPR
Summary of the method: (§1)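 Test compound at 10 μM against a human CYP450 panel (CYP1A2, 2B6, 2C8, 2C9, 2C19, 2D6, 3A4/5). Direct inhibition was measured, and time-dependent inhibition was measured after a 30-min preincubation.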

Cytochrome P450 2C9 = Cytochrome P450 2C9 (Homo sapiens, UniProt P11712); test: Inhibition of human CYP2C9 at 10 uM; format: ADME; summary of the method: as §1
[10] = target: Voltage-gated inwardly rectifying potassium channel KCNH2 (Homo sapiens, UniProt Q12809); test: Binding affinity to human ERG at 30 uM by PatchExpress analysis
Rattus norvegicus [11] = test: Ratio of NOAEL in Sprague-Dawley rat to ED50 for anticonvulsant activity in po dosed Sprague-Dawley rat by MES test
Summary of the method: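 Non-GLP 7-day repeated-dose study in female Sprague-Dawley rats, given by oral gavage at 20, 60 and 180 mg/kg/day. Endpoints: weight bearing, gait coordination, respiratory rate, relative organ weights, clinical chemistry and gross pathology, giving a NOAEL. The ratio divides the NOAEL by the oral MES ED50.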

Rattus norvegicus [12] = test: Toxicity in po dosed Sprague-Dawley rat assessed as decrease in spleen weight administered via gavage; format: organism-based; settings: in vivo
Summary of the method: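 Non-GLP 7-day repeated-dose study in female Sprague-Dawley rats given oral gavage at 20, 60 and 180 mg/kg/day. Endpoints were weight bearing, gait coordination, respiratory rate, relative organ weights, clinical chemistry and gross pathology, with NOAEL determined.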

Rattus norvegicus [13] = test: Toxicity in po dosed Sprague-Dawley rat assessed as decrease in thymus weight administered via gavage; format: organism-based; settings: in vivo
Summary of the method: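 Non-GLP repeated-dose study: female Sprague-Dawley rats given compound by oral gavage once daily for 7 days at 20, 60 and 180 mg/kg/day. Endpoints included weight bearing, gait coordination, respiratory rate, relative organ weights (liver, spleen, thymus), clinical chemistry and gross pathology; NOAEL derived.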

Chain of Cytochrome P450 2C9 (P11712 whole entry): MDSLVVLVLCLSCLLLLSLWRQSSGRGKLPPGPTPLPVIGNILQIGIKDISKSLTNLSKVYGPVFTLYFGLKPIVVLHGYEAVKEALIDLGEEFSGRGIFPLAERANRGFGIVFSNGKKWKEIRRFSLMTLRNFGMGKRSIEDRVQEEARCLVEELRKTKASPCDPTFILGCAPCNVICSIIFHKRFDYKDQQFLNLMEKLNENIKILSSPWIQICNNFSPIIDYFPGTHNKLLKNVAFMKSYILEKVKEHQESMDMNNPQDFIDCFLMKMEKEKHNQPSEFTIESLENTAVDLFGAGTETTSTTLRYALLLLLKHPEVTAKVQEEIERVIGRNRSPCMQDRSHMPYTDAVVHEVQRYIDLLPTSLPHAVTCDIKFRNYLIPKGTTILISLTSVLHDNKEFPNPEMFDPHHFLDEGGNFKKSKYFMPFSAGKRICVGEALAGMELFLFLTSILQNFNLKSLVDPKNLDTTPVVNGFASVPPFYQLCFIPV
Chain of Sodium channel protein type 3 subunit alpha (Rattus norvegicus) (P08104 whole entry): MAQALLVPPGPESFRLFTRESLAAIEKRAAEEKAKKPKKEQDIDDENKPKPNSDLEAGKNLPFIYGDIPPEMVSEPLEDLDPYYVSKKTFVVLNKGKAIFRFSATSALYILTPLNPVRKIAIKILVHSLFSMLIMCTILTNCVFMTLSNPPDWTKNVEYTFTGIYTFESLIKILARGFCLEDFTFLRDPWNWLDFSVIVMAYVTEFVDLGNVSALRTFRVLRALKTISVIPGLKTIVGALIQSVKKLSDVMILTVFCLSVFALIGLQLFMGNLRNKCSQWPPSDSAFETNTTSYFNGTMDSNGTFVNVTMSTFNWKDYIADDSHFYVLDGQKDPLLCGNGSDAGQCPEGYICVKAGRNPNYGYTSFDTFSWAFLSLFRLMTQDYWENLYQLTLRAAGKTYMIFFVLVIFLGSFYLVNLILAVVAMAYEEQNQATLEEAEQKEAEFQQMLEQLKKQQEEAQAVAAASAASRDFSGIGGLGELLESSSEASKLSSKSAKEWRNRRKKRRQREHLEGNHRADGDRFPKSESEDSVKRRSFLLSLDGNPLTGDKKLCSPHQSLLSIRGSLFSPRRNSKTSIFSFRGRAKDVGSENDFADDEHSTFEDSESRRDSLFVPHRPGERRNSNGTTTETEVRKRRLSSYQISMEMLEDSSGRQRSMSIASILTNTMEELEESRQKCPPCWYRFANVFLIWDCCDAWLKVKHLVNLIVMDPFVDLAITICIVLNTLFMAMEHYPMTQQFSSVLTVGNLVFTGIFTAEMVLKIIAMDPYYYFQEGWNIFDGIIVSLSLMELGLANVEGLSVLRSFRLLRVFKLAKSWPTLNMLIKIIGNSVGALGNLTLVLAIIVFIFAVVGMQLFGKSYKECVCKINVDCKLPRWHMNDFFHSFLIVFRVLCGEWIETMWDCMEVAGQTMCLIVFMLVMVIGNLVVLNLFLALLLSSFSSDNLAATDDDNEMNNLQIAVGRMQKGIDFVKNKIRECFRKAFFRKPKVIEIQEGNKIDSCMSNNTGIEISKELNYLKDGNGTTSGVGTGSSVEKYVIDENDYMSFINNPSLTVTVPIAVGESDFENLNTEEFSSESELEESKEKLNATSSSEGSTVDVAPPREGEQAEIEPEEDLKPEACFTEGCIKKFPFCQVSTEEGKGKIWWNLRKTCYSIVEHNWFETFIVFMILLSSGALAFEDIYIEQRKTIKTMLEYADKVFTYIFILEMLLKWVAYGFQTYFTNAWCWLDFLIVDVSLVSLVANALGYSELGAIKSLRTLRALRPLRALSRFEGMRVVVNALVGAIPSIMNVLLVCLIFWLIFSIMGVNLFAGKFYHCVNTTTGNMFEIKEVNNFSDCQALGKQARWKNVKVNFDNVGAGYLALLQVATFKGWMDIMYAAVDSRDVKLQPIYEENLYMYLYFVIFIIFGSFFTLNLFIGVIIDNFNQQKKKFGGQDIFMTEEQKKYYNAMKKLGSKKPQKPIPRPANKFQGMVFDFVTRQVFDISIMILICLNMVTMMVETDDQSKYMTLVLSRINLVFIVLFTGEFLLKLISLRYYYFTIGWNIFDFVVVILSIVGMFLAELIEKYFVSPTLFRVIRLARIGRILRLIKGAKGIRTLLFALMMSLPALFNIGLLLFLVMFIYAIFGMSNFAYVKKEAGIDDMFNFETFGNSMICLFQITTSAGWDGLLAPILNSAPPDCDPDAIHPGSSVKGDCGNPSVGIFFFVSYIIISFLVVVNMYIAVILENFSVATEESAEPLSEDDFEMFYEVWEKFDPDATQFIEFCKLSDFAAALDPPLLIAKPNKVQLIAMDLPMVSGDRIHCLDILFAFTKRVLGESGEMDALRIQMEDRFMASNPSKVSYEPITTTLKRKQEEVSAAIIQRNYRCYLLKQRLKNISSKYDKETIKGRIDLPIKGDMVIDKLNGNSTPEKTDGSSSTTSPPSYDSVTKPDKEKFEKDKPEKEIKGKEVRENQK
Chain of Sodium channel protein type 9 subunit alpha (Homo sapiens) (Q15858 whole entry, looked up): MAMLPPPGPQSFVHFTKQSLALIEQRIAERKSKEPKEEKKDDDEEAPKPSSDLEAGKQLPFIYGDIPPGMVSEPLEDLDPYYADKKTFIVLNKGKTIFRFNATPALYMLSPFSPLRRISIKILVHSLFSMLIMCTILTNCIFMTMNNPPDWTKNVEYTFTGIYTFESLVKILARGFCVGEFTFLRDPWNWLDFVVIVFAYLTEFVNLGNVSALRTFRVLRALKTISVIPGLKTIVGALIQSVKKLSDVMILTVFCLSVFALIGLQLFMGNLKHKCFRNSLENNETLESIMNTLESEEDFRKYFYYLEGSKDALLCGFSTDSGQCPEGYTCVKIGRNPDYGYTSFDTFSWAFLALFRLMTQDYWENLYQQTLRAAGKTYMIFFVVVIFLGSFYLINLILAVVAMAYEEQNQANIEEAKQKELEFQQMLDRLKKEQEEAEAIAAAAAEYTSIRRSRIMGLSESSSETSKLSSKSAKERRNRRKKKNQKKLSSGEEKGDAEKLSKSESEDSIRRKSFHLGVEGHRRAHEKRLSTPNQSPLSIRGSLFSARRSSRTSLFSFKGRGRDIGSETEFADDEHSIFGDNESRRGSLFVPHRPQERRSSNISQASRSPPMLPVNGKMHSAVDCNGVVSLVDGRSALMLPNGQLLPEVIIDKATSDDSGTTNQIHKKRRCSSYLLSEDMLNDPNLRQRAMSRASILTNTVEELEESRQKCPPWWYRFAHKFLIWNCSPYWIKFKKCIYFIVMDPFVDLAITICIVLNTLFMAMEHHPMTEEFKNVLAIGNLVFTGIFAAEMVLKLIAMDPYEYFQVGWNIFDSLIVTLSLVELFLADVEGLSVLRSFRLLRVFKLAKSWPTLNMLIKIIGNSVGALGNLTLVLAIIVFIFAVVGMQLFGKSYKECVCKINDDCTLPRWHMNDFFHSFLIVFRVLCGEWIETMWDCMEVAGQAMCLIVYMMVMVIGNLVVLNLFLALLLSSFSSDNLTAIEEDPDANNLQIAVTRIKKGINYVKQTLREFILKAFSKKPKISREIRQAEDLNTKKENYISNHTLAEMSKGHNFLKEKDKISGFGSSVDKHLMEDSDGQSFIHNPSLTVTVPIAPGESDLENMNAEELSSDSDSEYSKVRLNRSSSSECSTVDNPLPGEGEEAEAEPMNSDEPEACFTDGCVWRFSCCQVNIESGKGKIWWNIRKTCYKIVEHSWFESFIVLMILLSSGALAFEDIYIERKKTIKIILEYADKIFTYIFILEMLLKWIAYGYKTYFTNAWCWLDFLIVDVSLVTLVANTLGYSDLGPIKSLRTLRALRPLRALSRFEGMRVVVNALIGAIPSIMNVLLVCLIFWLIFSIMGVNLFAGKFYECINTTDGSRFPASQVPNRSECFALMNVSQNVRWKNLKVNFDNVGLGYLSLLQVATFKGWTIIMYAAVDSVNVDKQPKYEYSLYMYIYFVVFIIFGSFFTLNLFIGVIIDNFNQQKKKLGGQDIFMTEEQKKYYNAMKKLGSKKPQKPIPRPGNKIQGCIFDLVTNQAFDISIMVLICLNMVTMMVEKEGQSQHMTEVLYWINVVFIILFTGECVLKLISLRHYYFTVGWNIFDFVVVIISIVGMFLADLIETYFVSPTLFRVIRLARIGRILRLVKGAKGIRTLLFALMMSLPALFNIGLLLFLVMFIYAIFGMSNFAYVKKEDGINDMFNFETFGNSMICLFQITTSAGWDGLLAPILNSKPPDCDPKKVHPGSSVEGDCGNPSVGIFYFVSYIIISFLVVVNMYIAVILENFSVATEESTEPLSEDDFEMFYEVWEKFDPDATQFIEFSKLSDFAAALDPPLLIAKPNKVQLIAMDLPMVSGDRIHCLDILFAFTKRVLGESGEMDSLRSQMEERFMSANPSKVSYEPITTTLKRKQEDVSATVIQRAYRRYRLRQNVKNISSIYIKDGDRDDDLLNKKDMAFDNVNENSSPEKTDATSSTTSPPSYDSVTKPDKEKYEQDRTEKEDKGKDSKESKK

COC[C@@H](NC(C)=O)C(=O)NCc1ccc(Oc2cccc(OC(F)(F)F)c2)cc1
ED50 (Mus musculus): 6.5 mg/kg
selectivity ratio [1]: 29
ED50 (Rattus norvegicus [2]): 5.7 mg/kg
TD50 at 2 h [3]: 54 mg/kg
inhibition (Rattus norvegicus [4]): Active
inhibition (CAD [5]): Dose-dependent effect
V1/2 (CAD [6]): -84.6 mV
V1/2 [7]: -24.4 mV
V1/2 [8]: -32.5 mV
inhibition [9]: inactive
inhibition (INH) (Cytochrome P450 2B6): Not Active
inhibition (INH) (Cytochrome P450 2C9): Not Active
Activity [10]: Not Active
Ratio (Rattus norvegicus [11]): 10
Activity (Rattus norvegicus [12]): Toxic
Activity (Rattus norvegicus [13]): Toxic
